The test system of data set [1] is mGlu2 coexpressed with mGlu4. As to conditions: cited from earlier work.
Another data set relates to 6-OHDA lesion models. As to conditions: various 6-OHDA lesion models; cited from earlier work.
In another data set the target is human mGlu4 (Homo sapiens, UniProt Q14833). The data set is described as follows: Gqi5-mediated calcium mobilization assay, human mGlu4/Gqi5/CHO cells. The class given is cell-based. The following applies: absence of glutamate.
The next data set concerns the target rat mGlu4 (Rattus norvegicus, UniProt P31423). The data set is described as follows: GIRK/thallium flux assay, rat mGlu4/HEK/GIRK cells. In kind it is cell-based. In outline: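 Polyclonal HEK/GIRK cells stably expressing rat mGlu4 (pIRESpuro3, puromycin-selected) were loaded with 330 nM final FluoZin-2 AM in HBSS/20 mM HEPES pH 7.4 for 1 h at room temperature. Thallium flux was read kinetically at room temperature. EC50 came from four-parameter logistic fits; three determinations in triplicate, mean ± SEM.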

Another data set concerns the target mGlu4 (Rattus norvegicus, UniProt P31423). The data set is described as follows: Glutamate concentration-response curve shift in cells expressing mGlu4 alone. In kind it is cell-based. As to conditions: for glutamate pEC50 in presence of PAM / fold shift of glutamate CRC: mGlu4 alone.
A further data set deals with mGlu2/4. The data set is described as follows: Glutamate concentration-response curve shift in cells expressing mGlu2 and mGlu4. The class given is cell-based, rat. As to conditions: for effect on the glutamate CRC: cells expressing mGlu2 and mGlu4; for glutamate pEC50 in presence of PAM / fold shift of glutamate CRC: mGlu2/4 cells.
For another data set, the target named is mGlu4 homomers (Rattus norvegicus, UniProt P31423). Put plainly: CODA-RET assay, mGlu4_L1/mGlu4_L2. The class given is cell-based. As to conditions: for max response (BRET) in presence of PAM: mGlu4_L1/mGlu4_L2, L-AP4; for potentiation of L-AP4 responses: mGlu4 labeled with L1 or L2. In outline:
(§1)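 HEK-293T cells were PEI-transfected with HA-tagged rat mGlu constructs bearing luciferase fragments, plus Gαi-mVenus, Gβ1 and Gγ2. Plasmid ratios were 4:4:1:1:1 for mGlu4-L1/mGlu4-L2 homomers and 4:8:1:1:1 for mGlu4-L1/mGlu2-L2 heteromers. At 48 h, about 200 000 cells/well in PBS were stimulated 5 min at 37 °C with L-AP4 with or without increasing compound. Coelenterazine H (5 µM) was added, read 2 min later; BRET ratio = 510–540 nm over 485 nm.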

The target of a further data set is mGlu2/4 heteromers (Rattus norvegicus, UniProt P31423). The data set is described as follows: CODA-RET assay, mGlu4_L1/mGlu2_L2. The class given is cell-based. As to conditions: for max response (BRET) in presence of PAM: L-AP4; for potentiation of L-AP4 responses: mGlu4_L1 and mGlu2_L2 coexpressed. In outline: as §1
Data set [2] relates to haloperidol-induced catalepsy. The data set is described as follows: Haloperidol-induced catalepsy. In kind it is in vivo, Sprague–Dawley rats. The following applies: oral, catalepsy assessed 30 min after dosing.
Data set [3] can be described thus: Plasma and brain exposure time course after 30 mg/kg dose. The class given is in vivo. As to conditions: rat.
In data set [4] the test system is rotarod motor performance. The data set is described as follows: Rotarod test. The class given is in vivo, rats. As to conditions: doses up to 100 mg/kg p.o., tested 30 min later. In outline:
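Rats were pre-trained on the rotarod, then given vehicle or test compound at 10, 30, 56.6 or 100 mg/kg p.o. (10 mL/kg). Motor performance was tested 30 min after dosing.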

The test system of data set [5] is unilateral 6-OHDA lesion forelimb asymmetry. The data set is described as follows: 6-OHDA lesion-induced forelimb asymmetry. The class given is in vivo, rats.
The conditions of data set [6]: cited from earlier work.
Data set [7] deals with haloperidol-induced catalepsy. As to conditions: 56.6 mg/kg p.o.; previously demonstrated; cited from earlier work.
Setting [8] is: CODA-RET, labeled mGlu2 and mGlu4 coexpressed.

Entries after “also recorded” stand apart in the source; their conditions may differ. Like-named read-outs stand apart in the source and are kept apart here. Marks after values point to notes of the source that are not given here.

mGlu2/4 heteromers, sequence (P31423 33-912): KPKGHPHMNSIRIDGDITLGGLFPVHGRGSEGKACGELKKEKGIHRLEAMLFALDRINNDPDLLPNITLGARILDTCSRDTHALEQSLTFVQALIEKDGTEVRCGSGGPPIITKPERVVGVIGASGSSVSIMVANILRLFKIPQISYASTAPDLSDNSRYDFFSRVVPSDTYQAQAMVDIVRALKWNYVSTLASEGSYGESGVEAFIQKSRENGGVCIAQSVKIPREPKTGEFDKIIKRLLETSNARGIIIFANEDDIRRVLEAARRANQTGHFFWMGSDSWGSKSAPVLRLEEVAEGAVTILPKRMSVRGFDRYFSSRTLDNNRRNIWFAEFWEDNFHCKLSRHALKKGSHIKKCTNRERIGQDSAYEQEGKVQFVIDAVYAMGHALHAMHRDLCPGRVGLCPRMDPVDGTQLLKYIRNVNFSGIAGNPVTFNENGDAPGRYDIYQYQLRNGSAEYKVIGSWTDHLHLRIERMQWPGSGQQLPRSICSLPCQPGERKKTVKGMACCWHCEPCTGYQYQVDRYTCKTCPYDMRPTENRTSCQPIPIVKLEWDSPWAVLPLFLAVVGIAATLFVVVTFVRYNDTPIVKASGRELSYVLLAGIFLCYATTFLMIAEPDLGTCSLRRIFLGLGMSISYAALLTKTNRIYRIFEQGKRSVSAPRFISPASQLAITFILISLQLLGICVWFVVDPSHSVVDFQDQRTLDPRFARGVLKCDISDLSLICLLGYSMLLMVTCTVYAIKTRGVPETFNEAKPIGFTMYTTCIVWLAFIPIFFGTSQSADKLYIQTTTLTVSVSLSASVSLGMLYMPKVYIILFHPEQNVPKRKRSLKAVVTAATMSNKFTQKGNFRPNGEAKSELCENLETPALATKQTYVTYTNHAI
mGlu2/4 heteromers, sequence (P31421 19-872 partner): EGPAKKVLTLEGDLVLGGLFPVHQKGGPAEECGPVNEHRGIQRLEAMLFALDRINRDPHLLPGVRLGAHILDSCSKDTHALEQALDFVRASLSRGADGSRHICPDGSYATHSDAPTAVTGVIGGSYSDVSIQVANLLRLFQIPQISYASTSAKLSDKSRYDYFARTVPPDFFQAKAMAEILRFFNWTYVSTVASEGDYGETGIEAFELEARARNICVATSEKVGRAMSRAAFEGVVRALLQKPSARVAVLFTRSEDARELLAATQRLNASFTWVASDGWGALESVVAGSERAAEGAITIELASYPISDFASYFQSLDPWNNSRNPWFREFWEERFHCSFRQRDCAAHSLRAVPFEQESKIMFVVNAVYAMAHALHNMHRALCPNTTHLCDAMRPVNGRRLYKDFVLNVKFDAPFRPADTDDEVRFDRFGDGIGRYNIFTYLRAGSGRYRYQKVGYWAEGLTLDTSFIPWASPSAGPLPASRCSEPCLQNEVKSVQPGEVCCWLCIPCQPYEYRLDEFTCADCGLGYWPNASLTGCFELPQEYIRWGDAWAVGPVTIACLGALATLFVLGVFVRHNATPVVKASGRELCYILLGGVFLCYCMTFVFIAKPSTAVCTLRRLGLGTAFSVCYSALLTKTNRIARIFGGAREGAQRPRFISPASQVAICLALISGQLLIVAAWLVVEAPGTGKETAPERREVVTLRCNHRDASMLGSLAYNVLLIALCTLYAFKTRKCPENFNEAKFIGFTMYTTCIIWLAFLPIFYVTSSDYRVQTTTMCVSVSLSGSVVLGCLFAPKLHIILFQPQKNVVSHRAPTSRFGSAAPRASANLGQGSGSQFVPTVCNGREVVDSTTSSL
mGlu4, sequence (P31423 33-912): as the sequence (P31423 33-912) above
mGlu4 homomers, sequence (P31423 33-912): as above
mGlu4 homomers, sequence (P31423 33-912): as above
rat mGlu4, sequence (P31423 33-912): as above
human mGlu4, sequence (Q14833 33-912): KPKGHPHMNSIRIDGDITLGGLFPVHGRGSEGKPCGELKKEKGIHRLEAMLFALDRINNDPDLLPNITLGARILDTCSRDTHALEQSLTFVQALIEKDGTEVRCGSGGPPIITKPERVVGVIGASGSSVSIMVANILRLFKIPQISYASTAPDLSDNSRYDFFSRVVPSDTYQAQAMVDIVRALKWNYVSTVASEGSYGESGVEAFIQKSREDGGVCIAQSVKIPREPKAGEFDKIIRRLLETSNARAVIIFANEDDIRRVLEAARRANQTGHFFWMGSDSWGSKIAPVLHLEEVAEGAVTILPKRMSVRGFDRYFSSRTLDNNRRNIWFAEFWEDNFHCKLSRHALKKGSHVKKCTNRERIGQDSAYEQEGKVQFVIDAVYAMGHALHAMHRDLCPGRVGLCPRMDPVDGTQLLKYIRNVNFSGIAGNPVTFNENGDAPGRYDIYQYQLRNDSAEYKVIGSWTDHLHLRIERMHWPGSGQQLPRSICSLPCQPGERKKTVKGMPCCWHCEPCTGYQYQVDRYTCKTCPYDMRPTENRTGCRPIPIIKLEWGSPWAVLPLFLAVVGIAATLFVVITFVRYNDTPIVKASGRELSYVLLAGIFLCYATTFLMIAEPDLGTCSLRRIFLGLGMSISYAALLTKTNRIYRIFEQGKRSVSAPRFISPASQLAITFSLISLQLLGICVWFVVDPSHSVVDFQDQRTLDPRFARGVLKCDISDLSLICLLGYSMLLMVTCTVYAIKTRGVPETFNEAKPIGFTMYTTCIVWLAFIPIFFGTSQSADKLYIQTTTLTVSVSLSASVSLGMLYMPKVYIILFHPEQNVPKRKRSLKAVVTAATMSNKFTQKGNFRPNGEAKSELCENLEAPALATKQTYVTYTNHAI

Take `O=C(Nc1cc(Cl)cc(Cl)c1)[C@H]1CCCC[C@H]1C(=O)O` [VU0155041]: the “potentiation when mGlu2 and mGlu4 are coexpressed” value in [1] was “induce potentiation regardless of mGlu2 expression”.

On to `Cc1ccnc(Nc2nc(-c3cn[nH]c3)c(C)s2)n1` [ADX88178], for which, in the data set with 6-OHDA lesion models, the “potentiation of the effects of subthreshold doses of L-DOPA” value is reported as “potentiate the effects of subthreshold doses of L-DOPA”.

Consider `Fc1ccc(Nc2n[nH]c3cccnc23)cc1Cl` [VU0418506, N-(3-chloro-4-fluorophenyl)-1H-pyrazolo[4,3-b]pyridin-3-amine], for which the “direct allosteric agonist activity (compound added alone)” value on human mGlu4 is “does not exhibit direct allosteric agonist activity; also recorded: does not elicit activity in this assay in the absence of glutamate”. For the same compound, the concentration giving a half-maximal response (EC50) on rat mGlu4 is 46.6 nM; at rat mGlu4 (read-out: EC50 (PAM potency), rat mGlu4, GIRK/thallium flux), 46 nM. In addition, the “pEC50 (PAM potency)” value at rat mGlu4 (rat mGlu4, GIRK/thallium flux, mean ± SEM) is 7.34 ± 0.04. Besides, the “potentiation of glutamate response” value on mGlu4 (cells only expressing mGlu4) is recorded as “induced significant potentiation”. Also, the “glutamate pEC50 in presence of PAM” value on mGlu4 (PAM concentration −5 (log)) is listed as 5.87 ± 0.13 ^b; at mGlu4 (PAM concentration −5.5 (log)), 6.07 ± 0.21 ^b; at mGlu4 (PAM concentration −6 (log)), 5.93 ± 0.12 ^b; at mGlu4 (PAM concentration −6.5 (log)), 5.67 ± 0.14 ^b; on mGlu4 (PAM concentration −7 (log)), 5.55 ± 0.17 ^b; at mGlu4 (PAM concentration −8 (log)), 5.08 ± 0.07. Further, the “glutamate pEC50 in presence of PAM” value with mGlu2/4 (PAM concentration −5.5 (log)) amounted to 6.02 ± 0.02; in the data set with mGlu2/4 (PAM concentration −6.5 (log)) it was 5.89 ± 0.07; with mGlu2/4 (PAM concentration −7 (log)), 5.87 ± 0.05; in the data set on mGlu2/4 (PAM concentration −8 (log)), 5.86 ± 0.08. The “effect on the glutamate CRC” value with mGlu2/4 was “no effect on the glutamate CRC”. In addition, the results for the “max response (BRET) in presence of PAM” value on mGlu4 homomers (CODA-RET) and on mGlu2/4 heteromers (setting [8]) were 0.047 ± 0.0004 and 0.021 ± 0.002, respectively. Moreover, the “potentiation of L-AP4 responses” value on mGlu4 homomers is “able to potentiate responses”; at mGlu2/4 heteromers, “unable to potentiate L-AP4 responses”. Besides, the “doses with significant activity in reversing catalepsy” value in data set [2] is reported as not below 3 mg/kg. Moreover, the “time after dosing for which sustained plasma and brain levels were observed” value in data set [3] is on record as “at least 6 h”. Moreover, the “impairment of rotorod performance” value in data set [4] is reported as “did not observe any impairment”. In addition, the “reversal of forelimb asymmetry” value in [5] (3 mg/kg VU0418506 combined with 0.75 mg/kg L-DOPA) was “statistically significant efficacy”; in data set [5] (3 mg/kg alone), “inactive alone”; in data set [5] (10 mg/kg administered alone, assessed after 30 min), “statistically significant reversals of forelimb asymmetry”; in data set [5] (30 mg/kg administered alone, assessed after 30 min) it was “statistically significant reversals of forelimb asymmetry”. The brain penetration result in data set [6] is recorded as “good brain penetration”.

For the compound `N[C@@H](Cc1ccc(O)c(O)c1)C(=O)O` [L-DOPA], the “reversal of forelimb asymmetry” value is “inactive alone” in data set [5] (0.75 mg/kg alone) and “completely reversed motor deficits” in data set [5] (2.5 mg/kg dose).

`Cc1cc(C)n(-c2cc(NC(=O)CN3CCN(C)CC3)nc(-c3ccco3)n2)n1` [compound 23, N-(6-(3,5-dimethyl-1H–pyrazol-1-yl)-2-(furan-2-yl)-pyrimidin-4-yl)-2-(4-methylpiperazin-1-yl)acetamide]: the “reversal of haloperidol-induced catalepsy (positive control)” value in data set [7] is given as “robust reversal of haloperidol-induced catalepsy”.

In the case of `NC(=O)[C@@H]1CCCC[C@@H]1C(=O)Nc1ccc(Cl)c(Cl)c1` [Lu AF21934], the “fold shift of glutamate CRC” value on mGlu4 (PAM concentration −4.5 (log)) is recorded as 4.2 ± 0.42; at mGlu4 (PAM concentration −5 (log)), 3.8 ± 0.21 ^c; at mGlu4 (PAM concentration −5.5 (log)), 3.2 ± 0.28 ^c; on mGlu4 (PAM concentration −6 (log)), 2.1 ± 0.17; on mGlu4 (PAM concentration −6.5 (log)) it was 1.6 ± 0.09 ^c; at mGlu4 (PAM concentration −7 (log)) it was 1.5 ± 0.12. Further, the “fold shift of glutamate CRC” value is 1.1 ± 0.03 on mGlu4 (PAM concentration −8 (log)); 3.2 ± 0.07 with mGlu2/4 (PAM concentration −4.5 (log)); 2.8 ± 0.07 ^c in the data set on mGlu2/4 (PAM concentration −5 (log)); 2.4 ± 0.13 ^c in the data set on mGlu2/4 (PAM concentration −5.5 (log)); 1.7 ± 0.04 in the data set with mGlu2/4 (PAM concentration −6 (log)); 1.2 ± 0.05 ^c with mGlu2/4 (PAM concentration −6.5 (log)). In addition, the figures for the “fold shift of glutamate CRC” value in the data set with mGlu2/4 (PAM concentration −7 (log)) and in the data set with mGlu2/4 (PAM concentration −8 (log)) were 1.2 ± 0.07 and 1.0 ± 0.07, respectively. Also, the “glutamate pEC50 in presence of PAM” value was 5.43 ± 0.08 ^b at mGlu4 (PAM concentration −4.5 (log)); 5.39 ± 0.06 ^b on mGlu4 (PAM concentration −5 (log)); 5.32 ± 0.07 ^b at mGlu4 (PAM concentration −5.5 (log)); 5.14 ± 0.07 ^b at mGlu4 (PAM concentration −6 (log)); 5.00 ± 0.04 ^b on mGlu4 (PAM concentration −6.5 (log)); 4.99 ± 0.07 ^b at mGlu4 (PAM concentration −7 (log)). Moreover, the “glutamate pEC50 in presence of PAM” value on mGlu4 (PAM concentration −8 (log)) was 4.85 ± 0.03; in the data set with mGlu2/4 (PAM concentration −4.5 (log)) it was 6.41 ± 0.08 ^b; in the data set on mGlu2/4 (PAM concentration −5 (log)), 6.36 ± 0.08 ^b; with mGlu2/4 (PAM concentration −5.5 (log)), 6.29 ± 0.06 ^b; with mGlu2/4 (PAM concentration −6 (log)), 6.13 ± 0.09 ^b; in the data set with mGlu2/4 (PAM concentration −6.5 (log)), 6.00 ± 0.09 ^b. Besides, the “glutamate pEC50 in presence of PAM” value came out at 5.99 ± 0.06 in the data set with mGlu2/4 (PAM concentration −7 (log)) and 5.91 ± 0.11 in the data set with mGlu2/4 (PAM concentration −8 (log)). In addition, the “effect on the glutamate CRC” value in the data set on mGlu2/4 is “induced a leftward shift in the glutamate CRC”. For the same compound, the “max response (BRET) in presence of PAM” value is 0.050 ± 0.003 on mGlu4 homomers (CODA-RET) and 0.032 ± 0.004 at mGlu2/4 heteromers (setting [8]). Further, the “L-AP4 pEC50 in presence of PAM” value on mGlu4 homomers (CODA-RET, mGlu4_L1/mGlu4_L2, mean ± SEM) is 7.70 ± 0.01; at mGlu2/4 heteromers (CODA-RET, labeled mGlu2 and mGlu4 coexpressed, mean ± SEM), 7.66 ± 0.11. Moreover, the “potentiation of L-AP4 responses” value at mGlu4 homomers and on mGlu2/4 heteromers was “able to potentiate responses” in each case. In addition, in [1], the “potentiation when mGlu2 and mGlu4 are coexpressed” value was “induce potentiation regardless of mGlu2 expression”. Also, the “potentiation of the effects of subthreshold doses of L-DOPA” value in the data set on 6-OHDA lesion models is reported as “potentiate the effects of subthreshold doses of L-DOPA”.

These data come from article PMC5073817 (ACS chemical neuroscience, 2016).
